Experimental findings from PMC8596699 (Chemmedchem, 2021) are described below.

This test deals with T1, DMT1 (SLC11A2) (Homo sapiens, UniProt P49281).
T1 sequence (P49281 1-568): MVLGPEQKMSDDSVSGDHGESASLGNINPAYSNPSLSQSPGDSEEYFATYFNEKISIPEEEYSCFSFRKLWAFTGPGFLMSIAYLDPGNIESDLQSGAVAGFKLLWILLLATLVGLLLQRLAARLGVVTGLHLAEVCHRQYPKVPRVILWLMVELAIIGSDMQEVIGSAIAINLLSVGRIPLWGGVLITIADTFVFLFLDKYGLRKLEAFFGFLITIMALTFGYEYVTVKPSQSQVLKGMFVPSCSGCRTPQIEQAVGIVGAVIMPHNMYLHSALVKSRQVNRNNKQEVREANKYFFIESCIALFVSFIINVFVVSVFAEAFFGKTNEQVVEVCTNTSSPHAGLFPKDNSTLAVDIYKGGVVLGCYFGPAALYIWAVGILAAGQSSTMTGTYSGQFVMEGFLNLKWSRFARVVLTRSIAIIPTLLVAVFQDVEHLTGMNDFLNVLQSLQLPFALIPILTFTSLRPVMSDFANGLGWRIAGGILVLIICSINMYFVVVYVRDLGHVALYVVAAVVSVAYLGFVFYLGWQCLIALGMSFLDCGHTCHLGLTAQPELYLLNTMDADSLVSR
Briefly: Radioactive 55Fe uptake assay in HEK293 cells stably overexpressing DMT1. In kind it is cell-based. The procedure, abridged:
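HEK293 cells stably expressing human DMT1 (pIRES2 DsRed-Express2, geneticin 500 μg/mL) were seeded at 50,000 cells/well for 24 h. Cells were preincubated 5 min in uptake buffer, pH 5.5, with a range of test compound. ⁵⁵Fe²⁺ (1 μM) with ascorbate and unlabelled Fe²⁺ was then added for 15 min at room temperature. After ice-cold washes, uptake was read by scintillation counting as % of DMSO control. IC50 came from a 4-parameter logistic fit (two experiments in triplicate), and LE was derived from IC50.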

The structures appear in SMILES notation.

In general, IC50 refers to the concentration that inhibits the measured activity by half. As to `CC1CCc2sc(C(=O)O)cc2C1` (centres unmarked) [compound 2], the half-maximal inhibitory concentration (IC50) amounted to 525 ± 65 µM. The “ligand efficiency LE” value (from DMT1 IC50) is 0.35 kcal^.mol^−1.
